The list is not random: actives were taken first. Their share in the collection is about 3.7%.
m-calpain inh: inhibitors of pig calpain II, primary screen, biochemical, fluorogenic peptide substrate, 1536-well | purified calpain II, 30 min | inhibition, % at 16 µM | 220,000 compounds, 0.37% hits | AID 1236, 2008;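 active = inhibition above about 50%, limit read from the data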
KCC2 mod: KCC2 cotransporter modulators, thallium flux, primary screen, cell-based, HEK293 KCC2, FluoZin-2 fluorescence, MLSMR; Solute carrier family 12 member 5 (Homo sapiens), Q9H2X9; KCC2 cells, thallium flux FluoZin-2 fluorescence; B-score of Tl+ flux slope (higher = more flux/activation; lower = inhibition) at 10 µM; 190,000 compounds, 2.2% hits; AID 1456, 2008;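 active = thallium flux slope and its plate-corrected score both differing from the plate sample mean at a set confidence after two filtering rounds, in either direction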;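 note: slope of fluorescence scaled to starting intensity during 10 to 20 s after thallium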
PKD1 kinase inh: inhibitors of human PKD1 kinase, biochemical, fluorescence polarization | Serine/threonine-protein kinase D1 (Homo sapiens), Q15139 | PKD1 kinase fluorescence polarization assay | inhibition, % (test concentration not listed) | 200,000 compounds, 0.056% hits | AID 797, 2007; in the data active = inhibition above about 50%
ROMK primary: ROMK potassium channel modulators, primary screen, cell-based, thallium flux, MLSMR library | 130,000 compounds, 2% hits | Tet-inducible ROMK, thallium flux fluorescence; actives lie on both sides | B-score at 10 µM | ATP-sensitive inward rectifier potassium channel 1 (Homo sapiens), P48048;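 active = signal ratio slope over the read window, or its plate-corrected B-score, at least 3 SD from the plate mean, either direction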;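 note: B-score of the F/F0 ratio slope over 7 to 12 s after thallium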
MDM2 E3 inh: MDM2-luciferase reporter signal enhancers, primary screen, MDM2 E3 ligase inhibitor project, cell-based, luminescence, 1536-well; 210,000 compounds, 0.11% hits; signal enhancement, % at 5 µM; cell-based MDM2 ubiquitination luciferase reporter, 2 h; 0 = plate control, 100 = twice control, blank-subtracted; AID 1230, 2008;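 active = signal enhancement of 30% or more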;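 note: luminescence tracks abundance of the self-degrading MDM2-luciferase fusion protein; higher signal means inhibition of MDM2 E3 ligase activity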
Target sequence (Q00987 whole entry, looked up, the tested form may be a part): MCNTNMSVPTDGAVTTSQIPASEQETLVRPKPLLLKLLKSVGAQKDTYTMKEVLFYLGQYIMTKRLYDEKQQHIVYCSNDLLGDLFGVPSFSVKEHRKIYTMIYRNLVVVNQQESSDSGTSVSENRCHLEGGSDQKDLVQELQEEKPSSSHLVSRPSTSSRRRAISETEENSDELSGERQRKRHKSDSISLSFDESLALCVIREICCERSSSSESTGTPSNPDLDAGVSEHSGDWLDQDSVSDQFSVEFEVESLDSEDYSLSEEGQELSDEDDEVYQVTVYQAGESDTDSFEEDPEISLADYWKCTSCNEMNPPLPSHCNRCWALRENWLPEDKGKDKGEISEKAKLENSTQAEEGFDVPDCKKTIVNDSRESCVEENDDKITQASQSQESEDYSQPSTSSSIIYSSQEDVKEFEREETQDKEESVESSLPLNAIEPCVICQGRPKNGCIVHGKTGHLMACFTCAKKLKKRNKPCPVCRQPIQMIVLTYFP
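System: stable MDM2–luciferase fusion reporter cells / Input: 2000 cells seeded into each well / Schedule: 4 h settle plus 2 h compound, 37 °C / Compound: single-point 5 µM / Buffer or medium: cells held in DMEM / Benchmarks: control and blank well means / Evaluation: percent signal gain over controls, blank-subtracted / Measured by: luciferase luminescence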
Arbovirus anti: antivirals against arbovirus infection, primary screen, cell-based, full library, 10K replicate subset | arbovirus infection cell-based antiviral screen | inhibition, % at 10 µM | 200,000 compounds, 0.37% hits | AID 1251, 2008; in the data active = inhibition above about 30%
KCC2 sec1: KCC2 modulators in sodium-free buffer, confirmation, cell-based, HEK293 KCC2, thallium flux, secondary assay | shares compounds with KCC2 mod | FluoZin2 fluorescence; stronger effect = higher value | normalised thallium flux (F/F0 slope) at 10 µM | 3,700 compounds, 15% hits;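 active = thallium flux slope above the same plate's solvent-only control mean plus 3 SD; inconclusive = the two replicate wells disagree; inactive = no significant difference from solvent-only control wells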
KCC2 bumet counter: thallium flux persisting under bumetanide in KCC2 cells, confirmation, counter-screen for KCC2 modulator project, cell-based, HEK293 KCC2, FluoZin2, secondary assay 3 | shares compounds with KCC2 mod | HEK293-KCC2 + bumetanide/ouabain; stronger effect = higher value | normalized thallium flux at 10 µM | 3,700 compounds, 49% hits;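 active = thallium entry rate above the same plate's blocked-transporter control wells by more than 3 SD; inconclusive = the two repeat wells disagree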;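 note: raw slope of fluorescence over initial fluorescence between 10 and 20 s after thallium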
KCC2 sec2: KCC2 modulators without ouabain present, confirmation, cell-based, HEK293 KCC2, thallium flux, FluoZin2, secondary assay 2. thallium flux FluoZin2 fluorescence; actives lie on both sides; F/F0 rise rate, 10–20 s post-thallium. normalized thallium flux at 10 µM. shares compounds with KCC2 mod. 3,700 compounds, 23% hits. AID 1715, 2009;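 active = thallium flux slope more than 3 SD above or below the plate's solvent-only control mean, mostly below; inconclusive = the two repeat wells disagreed; inactive = no significant shift from solvent-only controls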;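 note: raw slope with 0.1% DMSO as baseline and bumetanide as block control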
HEK293 Tl flux: thallium flux modulation in parental HEK cells, confirmation, counter-screen for KCC2 modulator project, cell-based, counterscreen 1; shares compounds with KCC2 mod; HEK293 parental cells, thallium flux FluoZin2, ouabain; baseline-ratio fluorescence slope, 10–20 s after thallium; thallium flux rate (normalised fluorescence) at 10 µM; 3,700 compounds, 46% hits;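 active = thallium flux rate significantly above the same plate's solvent-only control wells, beyond their mean plus 3 SD; inconclusive = the two replicate wells gave conflicting results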
KCC2 retest ouab: KCC2 inhibitors and activators, ouabain retest, confirmation, HEK-KCC2 cells; shares compounds with KCC2 mod; HEK293-KCC2, thallium flux FluoZin2 fluorescence; bidirectional: low = inhibitor, high = activator; raw Tl+ flux slope (below DMSO = inhibition, above = activation) at 10 µM; 3,700 compounds, 48% hits; AID 1717, 2009;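 active = thallium flux slope beyond 3 SD from same-plate DMSO control mean in most replicates, usually higher, sometimes lower; inconclusive = repeat tests gave conflicting results; inactive = no significant difference from controls in most replicates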;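 note: slope of initial-normalized fluorescence between seconds 10 and 20 after thallium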
HEK293 Tl flux2: native HEK Tl+ uptake effects, second counter-screen – HEK cells, counterscreen 2, counter-screen for KCC2 modulator project, confirmation. HEK293 parental, thallium flux FluoZin-2 fluorescence slope. 3,700 compounds, 33% hits. shares compounds with KCC2 mod. thallium flux slope at 10 µM;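 active = thallium flux slope above the same plate's solvent-control mean plus 3 SD in both duplicate wells; inconclusive = duplicate wells that disagreed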;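 note: run without ouabain in cells lacking the KCC2 cotransporter; slope of fluorescence scaled to its starting value between 10 and 20 s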
* = called active by the depositor; i = inactive; ? = inconclusive; nt = no result shown.

SMILES	m-calpain inh	KCC2 mod	PKD1 kinase inh	ROMK primary	MDM2 E3 inh	Arbovirus anti	KCC2 sec1	KCC2 bumet counter	KCC2 sec2	HEK293 Tl flux	KCC2 retest ouab	HEK293 Tl flux2
C=CCN(C(=O)CSC1=NC(=O)CN1C(C)=O)c1nc(C)c(-c2ccccc2)s1	8	10*	2	-0.93	-11	-10	0.0076	0.023*	0.036	0.022*	0.03*	0.019*
Cc1nc(Nc2ccc3c(c2)OCCO3)c2c(C)c(C)sc2n1	0	7.1*	-6	-0.96	-12	-11	0.0056	0.021*	0.039*	0.019*	0.031*	0.021*
CNS(=O)(=O)c1ccc(C)c(S(=O)(=O)NC)c1	12	0.17	-6	-0.24	15	0	nt	nt	nt	nt	nt	nt
O=C(COC(=O)c1cccc2ccccc12)NCC1CCCO1 (stereo unspecified)	-15	0.0016	0	-0.21	-8	9	nt	nt	nt	nt	nt	nt
COc1ccc(-c2nn(C)c(=O)c3ccccc23)cc1CNS(C)(=O)=O	-25	-1.4	0	-0.75	6	-4	nt	nt	nt	nt	nt	nt
O=C(O)C1CCC(Cn2c(SCc3cc(=O)n4ccccc4n3)nc3ccsc3c2=O)CC1 (stereo unspecified)	-22	-2.3	4	0.014	-11	4	nt	nt	nt	nt	nt	nt
CCN1CCN(C(=O)c2ccc(Cn3c(=O)[nH]c4cc(OC)c(OC)cc4c3=O)cc2)CC1	-15	0.75	-7	0.21	-10	0	nt	nt	nt	nt	nt	nt
CCCSc1oc(-c2ccco2)nc1S(=O)(=O)c1ccccc1	-14	-0.41	1	nt	12	9	nt	nt	nt	nt	nt	nt
Cc1nn(C)c(C(=O)NNC(=O)Nc2cccc(C(F)(F)F)c2)c1Cl	16	-0.18	-1	0.02	-6	22	nt	nt	nt	nt	nt	nt
COc1ccc(/C(O)=C2/C(=O)C(=O)N(CCN(C)C)C2c2ccccn2)cc1OC (stereo unspecified)	-16	4*	-1	0.18	-12	12	0.0089	0.0074	0.029	?	0.021	?
CCN(CC)c1c([N+](=O)[O-])c(=O)n(CC)c2ccccc12	-5	-4.6*	nt	nt	2	nt	0.0059	0.0031*	0.029	0.0045*	0.017*	0.0076*
Cc1onc(-c2ccccc2)c1NC(=O)N(CCC#N)Cc1ccccc1	-9	-0.4	nt	nt	-20	nt	nt	nt	nt	nt	nt	nt
CCC(C)C(=O)Nc1nccs1 (stereo unspecified)	-26	0.57	1	nt	-10	6	nt	nt	nt	nt	nt	nt
O=S(=O)(Nc1ccccc1N1CCCCC1)c1ccc(F)cc1F	4	19*	-7	-0.041	-8	-3	0.013*	0.038*	0.031	0.012*	0.028	0.012*
O=c1c2cc(Cl)ccc2[nH]c(=S)n1Cc1ccccn1	2	9.9*	-4	nt	4	4	0.0073	0.067*	0.047*	0.036*	0.054*	0.034*
Cc1nnsc1C(=O)NNC(=O)c1cccc2ccccc12	-9	1.4	nt	0.67	-10	nt	nt	nt	nt	nt	nt	nt
CCS(=O)(=O)c1ccc2c(c1)N(S(C)(=O)=O)CC(C(=O)NN)O2 (stereo unspecified)	-23	0.45	-1	-0.46	-15	1	nt	nt	nt	nt	nt	nt
O=C(Nc1nc(-c2ccccn2)cs1)c1cc(Cl)ccc1[N+](=O)[O-]	-32	6.8*	3	1.4	24	-24	0.014*	0.037*	0.039	0.018*	0.038*	0.015*
C=CCn1c(-c2ccccc2)c[nH]c1=S	-32	0.18	-7	nt	-8	3	nt	nt	nt	nt	nt	nt
COc1ccc(OC)c(C2=C/C(=C/c3ccccn3)C(=O)O2)c1	-63	0.41	-9	-0.27	-12	10	nt	nt	nt	nt	nt	nt
Cc1cc(NC(=O)c2cccc(S(=O)(=O)N3CC(c4ccccc4)CC3=O)c2)no1 (stereo unspecified)	-5	-5.4*	2	nt	-2	-2	?	0.0039	0.022*	0.006*	0.013*	?
COc1ccc(N(C)S(=O)(=O)c2ccc(C)cc2)c([N+](=O)[O-])c1	-19	0.55	6	-0.84	9	2	nt	nt	nt	nt	nt	nt
COc1ccc(S(=O)(=O)NCCN2CCOCC2)c2ccccc12	-57	nt	-3	-0.32	-2	8	0.0095	0.0064	0.031	0.007	0.023	0.0097
O=C(CN1C(=O)/C(=C/c2ccccc2F)Sc2ccccc21)N1CCN(c2ccccn2)CC1	29	-0.54	4	-0.76	2	0	nt	nt	nt	nt	nt	nt
COc1cccc2sc(NNC(=O)C3COc4ccccc4O3)nc12 (stereo unspecified)	6	20*	-10	-0.44	-1	11	0.021*	0.03*	?	0.019*	0.026*	0.021*
CN(C(=O)CSc1nc2cc(Cl)ccc2c(=O)n1Cc1ccco1)C1CCS(=O)(=O)C1 (stereo unspecified)	6	12*	-5	-0.31	0	0	0.011	0.014*	0.032	0.016*	?	0.012

Bioassay records as filed in PubChem BioAssay.
